Reference: paper PMC3349182 (British Journal of Cancer, 2012)

System: patients with advanced, refractory solid tumours
Assay: Phase I dose escalation: toxicity
Type: in vivo, human
Conditions: treatment-related
Method in brief: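 Oral dosing was once daily in 28-day cycles, escalating by an accelerated design from 0.2 mg/day. Toxicity was graded by NCI CTC v3.0. During cycle 1, patients had weekly examination, blood pressure, full blood count, biochemistry and urinalysis, plus ECGs on days 1 and 8. DLT covered drug-related toxicity in cycle 1: grade ⩾3 toxicity, repeated grade 2 toxicity needing dose reduction, or <75% of planned dose given. The MTD was the highest dose with ≤1/6 patients having a DLT, and 12 more patients were treated at the MTD.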

## COc1cc2nccc(Oc3ccc(NC(=O)NC4CC4)c(Cl)c3)c2cc1C(N)=O [E7080]
0.2–6.4 mg (n=21)
  Hypertension Grade 2, n patients: 0
  Hypertension Grade 3, % of patients: 5%
  Hypertension Grade 3, n patients: 1
  Lethargy (all grades), % of patients: 14%
  Lethargy (all grades), n patients: 3
  Nausea (all grades), % of patients: 38%
  Nausea (all grades), n patients: 8
  Proteinuria (all grades), % of patients: 14%
  Proteinuria (all grades), n patients: 3
  Proteinuria Grade 1, % of patients: 0%
  Proteinuria Grade 1, n patients: 0
  Proteinuria Grade 2, % of patients: 14%
  Proteinuria Grade 2, n patients: 3
  Proteinuria Grade 3, % of patients: 0%
  Proteinuria Grade 3, n patients: 0
  Stomatitis (all grades), % of patients: 5%
  Stomatitis (all grades), n patients: 1
  Vomiting (all grades), n patients: 7
12–20 mg (n=30)
  Abdominal pain (all grades), % of patients: 7%
  Abdominal pain (all grades), n patients: 2
  Anorexia (all grades), % of patients: 17%
  Anorexia (all grades), n patients: 5
  Constipation (all grades), % of patients: 10%
  Constipation (all grades), n patients: 3
  Diarrhoea (all grades), n patients: 8
  Dry skin (all grades), % of patients: 10%
  Dry skin (all grades), n patients: 3
  Dysphonia (all grades), % of patients: 13%
  Dysphonia (all grades), n patients: 4
  Fatigue (all grades), % of patients: 23%
  Fatigue (all grades), n patients: 7
  Headache (all grades), % of patients: 7%
  Headache (all grades), n patients: 2
  Hypertension (all grades), % of patients: 40%
  Hypertension (all grades), n patients: 12
  Hypertension Grade 1, % of patients: 7%
  Hypertension Grade 1, n patients: 2
  Hypertension Grade 2, % of patients: 23%
  Hypertension Grade 2, n patients: 7
  Hypertension Grade 3, % of patients: 10%
  Hypertension Grade 3, n patients: 3
  Lethargy (all grades), % of patients: 17%
  Lethargy (all grades), n patients: 5
  Nausea (all grades), % of patients: 17%
  Nausea (all grades), n patients: 5
  Proteinuria (all grades), n patients: 8
  Proteinuria Grade 1, % of patients: 0%
  Proteinuria Grade 1, n patients: 0
  Proteinuria Grade 2, % of patients: 20%
  Proteinuria Grade 3, % of patients: 7%
  Proteinuria Grade 3, n patients: 2
  Stomatitis (all grades), % of patients: 20%
  Vomiting (all grades), % of patients: 10%
  Vomiting (all grades), n patients: 3
Total (n=82)
  Abdominal pain (all grades), % of patients: 11%
  Abdominal pain (all grades), n patients: 9
  Anorexia (all grades), % of patients: 17%
  Anorexia (all grades), n patients: 14
  Constipation (all grades), % of patients: 17%
  Constipation (all grades), n patients: 14
  Diarrhoea (all grades), n patients: 28
  Dry skin (all grades), % of patients: 20%
  Dry skin (all grades), n patients: 16
  Dysphonia (all grades), % of patients: 22%
  Dysphonia (all grades), n patients: 18
  Fatigue (all grades), % of patients: 18%
  Fatigue (all grades), n patients: 15
  Headache (all grades), % of patients: 13%
  Headache (all grades), n patients: 11
  Hypertension (all grades), % of patients: 40%
  Hypertension Grade 1, % of patients: 7%
  Hypertension Grade 2, % of patients: 22%
  Hypertension Grade 2, n patients: 18
  Hypertension Grade 3, % of patients: 11%
  Lethargy (all grades), % of patients: 23%
  Nausea (all grades), % of patients: 37%
  Proteinuria (all grades), % of patients: 26%
  Proteinuria (all grades), n patients: 21
  Proteinuria Grade 1, % of patients: 0%
  Proteinuria Grade 1, n patients: 0
  Proteinuria Grade 2, % of patients: 18%
  Proteinuria Grade 2, n patients: 15
  Proteinuria Grade 3, % of patients: 7%
  Stomatitis (all grades), % of patients: 32%
  Stomatitis (all grades), n patients: 26
  Vomiting (all grades), % of patients: 23%
